# Measured values reported in ChEMBL document CHEMBL4373727, “Thienopyrimidinone Derivatives That Inhibit Bacterial tRNA (Guanine37-N1)-Methyltransferase (TrmD) by Restructuring the Active Site with a Tyrosine-Flipping Mechanism” (J Med Chem, 2019).
# Calls of active or inactive are those of the source. Unless noted, no cut-off for these calls is given here.
# Legend:
# Acinetobacter baumannii [1] = experiment: Antibacterial activity against Acinetobacter baumannii ATCC 17961 incubated for 24 hrs by serial broth microdilution method; assay type: functional
# Method in brief: (§1)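 Log-phase cultures from four colonies grown overnight at 37 °C, inoculated at ~5×10^5 cells/mL in cation-adjusted Mueller–Hinton broth with serially diluted compound. Grown 24 h at 37 °C, then OD600 read. MIC50/MIC90 are the concentrations giving 50%/90% growth inhibition relative to drug-free controls. Two independent experiments in duplicate.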
# Enterococcus faecalis [2] = experiment: Bactericidal activity against Enterococcus faecalis ATCC 51299 assessed as reduction in CFU at 1 to 4 times MIC90 incubated for 24 hrs; assay type: functional, organism-based
# [3] = target: T1, tRNA (guanine-N(1)-)-methyltransferase (Pseudomonas aeruginosa (strain ATCC 15692 / DSM 22644 / CIP 104116 / JCM14847 / LMG 12228 / 1C / PRS 101 / PAO1), UniProt Q9HXQ1); experiment: (§2) Inhibition of Pseudomonas aeruginosa tRNA (guanine(37)-N1)-methyltransferase (Leu5 to Asp25 residues) expressed in Escherichia coli BL21 (DE3) Rosetta T1R cells assessed as reduction in S-adenosyl-L-homocysteine production preincubated for 15 mins followed by 1.5 uM of tRNALeu(CAG) substrate and SAM addition and measured after 45 mins by MTase-Glo assay
# T1 sequence (Q9HXQ1 whole entry): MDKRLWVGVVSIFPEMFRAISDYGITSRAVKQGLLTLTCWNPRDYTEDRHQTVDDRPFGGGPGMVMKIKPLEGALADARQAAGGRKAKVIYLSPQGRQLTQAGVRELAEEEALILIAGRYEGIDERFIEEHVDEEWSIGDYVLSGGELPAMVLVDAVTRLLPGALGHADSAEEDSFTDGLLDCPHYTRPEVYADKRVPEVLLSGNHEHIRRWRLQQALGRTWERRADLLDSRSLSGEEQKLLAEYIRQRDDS
# Method in brief: (§3)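 MTase-Glo luminescence assay. 8 nM TrmD preincubated 15 min at ambient temperature with serially diluted inhibitor (0–500 μM) in 50 mM Tris-HCl pH 8.0, 80 mM NaCl, 1 mM MgCl2, 0.5 mM DTT, 0.01% Triton X-100. Reaction with 2 μM SAM and tRNALeu(CAG), 45 min at 37 °C. Detection 30 min in the dark, SAH read against a standard curve. IC50 by nonlinear regression. Two independent experiments in duplicate.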
# [4] = test system: Mycolicibacterium smegmatis; experiment: Antibacterial activity against Mycolicibacterium smegmatis MC2 155 at 100 uM incubated for 24 hrs; assay type: functional, organism-based
# Method in brief: (§4)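 Single-concentration growth screen: 100 μM test compound with log-phase bacteria at about 5×10^5 cells/mL. Incubation 24 h at 37 °C. Growth read by OD600 and given as percent of untreated control. MRSA was grown in cation-adjusted Mueller–Hinton broth. M. smegmatis was grown in complete Middlebrook 7H9. Ampicillin and kanamycin served as positive controls.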
# Staphylococcus aureus [5] = experiment: Antibacterial activity against methicillin-resistant Staphylococcus aureus ATCC 43300 at 100 uM incubated for 24 hrs; assay type: functional, organism-based; method in brief: as §4
# Salmonella enteritidis [6] = experiment: Antibacterial activity against Salmonella enteritidis ATCC 13076 incubated for 24 hrs by serial broth microdilution method; assay type: functional, Salmonella enterica subsp. enterica serovar Enteritidis; details: for Activity: Salmonella enterica subsp. enterica serovar Enteritidis; method in brief: as §1
# Enterococcus faecalis [7] = experiment: Antibacterial activity against Enterococcus faecalis ATCC 51299 at 100 uM incubated for 24 hrs; assay type: functional, organism-based
# Method in brief: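 Single-concentration screen in brain heart infusion broth. Log-phase cells at ~5×10^5 cells/mL were grown with 100 μM compound for 24 h at 37 °C. Growth was read as OD600 and expressed as a percentage of untreated wells. DMSO and blank controls were included.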
# Pseudomonas aeruginosa [8] = experiment: Bactericidal activity against Pseudomonas aeruginosa PA14 assessed as reduction in CFU at 1 to 4 times MIC90 incubated for 24 hrs; assay type: functional, organism-based
# [9] = test system: Mycobacterium tuberculosis; experiment: Antibacterial activity against Mycobacterium tuberculosis ATCC 27294 incubated for 7 days by broth dilution method; assay type: functional; details: ATCC 27294, 168 h
# Method in brief: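 M. tuberculosis ATCC 27294 in complete 7H9 with 0.05% Tween 80, 0.5% glycerol and 10% ADC. Mid-log cells adjusted to OD600 0.1 and added 1:1 to 2-fold serial compound dilutions (highest 100 μM). Incubated 7 d at 37 °C with shaking at 80 rpm, then OD600 read. Isoniazid positive control. MIC50/MIC90 versus drug-free controls. Biological duplicates.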
# Streptococcus pneumoniae [10] = experiment: Antibacterial activity against Streptococcus pneumoniae ATCC 49619 incubated for 24 hrs by serial broth microdilution method; assay type: functional
# Method in brief: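 Cultured in MH medium plus 3% defibrinated sheep blood at 37 °C, 5% CO2. Log-phase inoculum ~5×10^5 cells/mL was exposed to serial compound dilutions for 24 h. MIC50/MIC90 are relative to drug-free controls. Two independent experiments in duplicate.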
# Staphylococcus aureus [11] = experiment: Bactericidal activity against methicillin-resistant Staphylococcus aureus ATCC 43300 assessed as reduction in CFU at 1 to 4 times MIC90 incubated for 24 hrs; assay type: functional; details: ATCC 43300, 24 h, read-out: MBC99.9
# Pseudomonas aeruginosa [12] = experiment: Antibacterial activity against Pseudomonas aeruginosa PA14 incubated for 24 hrs by serial broth microdilution method; assay type: functional, organism-based; method in brief: as §1
# Escherichia coli [13] = experiment: Bactericidal activity against Escherichia coli BW25113 assessed as reduction in CFU at 1 to 4 times MIC90 incubated for 24 hrs; assay type: functional, organism-based
# Klebsiella pneumoniae [14] = experiment: Antibacterial activity against Klebsiella pneumoniae ATCC 13883 incubated for 24 hrs by serial broth microdilution method; assay type: functional, organism-based; method in brief: as §1
# Staphylococcus aureus [15] = experiment: Antibacterial activity against methicillin-resistant Staphylococcus aureus ATCC 43300 incubated for 24 hrs by serial broth microdilution method; assay type: functional
# Method in brief: (§5)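 Growth read by OD600. MRSA in cation-adjusted Mueller–Hinton broth, M. smegmatis in complete 7H9. MIC50 and MIC90 are 50% and 90% growth inhibition versus drug-free controls. Two independent experiments, each in duplicate.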
# Klebsiella pneumoniae [16] = experiment: Bactericidal activity against Klebsiella pneumoniae ATCC 13883 assessed as reduction in CFU at 1 to 4 times MIC90 incubated for 24 hrs; assay type: functional, organism-based
# [17] = test system: Mycobacterium tuberculosis; experiment: Antibacterial activity against Mycobacterium tuberculosis ATCC 27294 at 100 uM incubated for 7 days; assay type: functional, organism-based
# Streptococcus pneumoniae [18] = experiment: Bactericidal activity against Streptococcus pneumoniae ATCC 49619 assessed as reduction in CFU at 1 to 4 times MIC90 incubated for 24 hrs; assay type: functional; details: ATCC 49619, 24 h, read-out: MBC99.9
# Salmonella enteritidis [19] = experiment: Bactericidal activity against Salmonella enteritidis ATCC 13076 assessed as reduction in CFU at 1 to 4 times MIC90 incubated for 24 hrs; assay type: functional, Salmonella enterica subsp. enterica serovar Enteritidis; details: Salmonella enterica, ATCC 13076, 24 h; read-out: MBC99.9
# [20] = test system: Mycolicibacterium smegmatis; experiment: Antibacterial activity against Mycolicibacterium smegmatis MC2 155 incubated for 24 hrs by serial broth microdilution method; assay type: functional; details: MC2 155, 24 h; method in brief: as §5
# Escherichia coli [21] = experiment: Antibacterial activity against Escherichia coli BW25113 incubated for 24 hrs by serial broth microdilution method; assay type: functional, organism-based; method in brief: as §1
# Acinetobacter baumannii [22] = experiment: Bactericidal activity against Acinetobacter baumannii ATCC 17961 assessed as reduction in CFU at 1 to 4 times MIC90 incubated for 24 hrs; assay type: functional; details: ATCC 17961, 24 h, read-out: MBC99.9
# [23] = test system: Mycolicibacterium smegmatis; experiment: Bactericidal activity against Mycolicibacterium smegmatis MC2 155 assessed as reduction in CFU at 1 to 4 times MIC90 incubated for 24 hrs; assay type: functional; details: MC2 155, 24 h, read-out: MBC99.9
# Enterococcus faecalis [24] = experiment: Antibacterial activity against Enterococcus faecalis ATCC 51299 incubated for 24 hrs by serial broth microdilution method; assay type: functional, organism-based
# Method in brief: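 Broth microdilution in brain heart infusion broth, ~5×10^5 cells/mL log-phase inoculum, serial compound dilutions, 24 h at 37 °C, OD600 read-out. MIC50/MIC90 are the concentrations giving 50%/90% growth inhibition relative to drug-free controls. Two independent experiments in duplicate.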
# Streptococcus pneumoniae [25] = experiment: Antibacterial activity against Streptococcus pneumoniae ATCC 49619 at 100 uM incubated for 24 hrs; assay type: functional, organism-based
# Method in brief: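 Single 100 μM screen in MH medium with 3% defibrinated sheep blood at 37 °C under 5% CO2, ~5×10^5 cells/mL, 24 h.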
# [26] = target: T2, tRNA (guanine-N(1)-)-methyltransferase (Pseudomonas aeruginosa (strain ATCC 15692 / DSM 22644 / CIP 104116 / JCM14847 / LMG 12228 / 1C / PRS 101 / PAO1)) (UniProt Q9HXQ1); experiment: Binding affinity to Pseudomonas aeruginosa tRNA (guanine(37)-N1)-methyltransferase (Leu5 to Asp25 residues) expressed in Escherichia coli BL21 (DE3) Rosetta T1R cells assessed as thermal stabilization of protein by measuring change in melting temperature at 0.1 mM by SYPRO orange based thermal shift assay
# T2 sequence (whole entry): T1 sequence (Q9HXQ1 whole entry)
# Method in brief: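 Thermal shift: 4 μM TrmD with 5× SYPRO Orange and ligand in 50 mM Tris-HCl pH 8, 150 mM NaCl, 1 mM MgCl2, 1 mM DTT, 0.05% Tween-20. Buffer-only control. Heated from 25 to 95 °C in a real-time PCR instrument, and Tm taken as the unfolding midpoint. Ligand levels: SAH 2 mM, inhibitors 0.1 mM.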
# [27] = target: T2, tRNA (guanine-N(1)-)-methyltransferase (Pseudomonas aeruginosa (strain ATCC 15692 / DSM 22644 / CIP 104116 / JCM14847 / LMG 12228 / 1C / PRS 101 / PAO1)); experiment: as §2, with “production up to 50 uM” for “production”; method in brief: as §3
# Erythrocyte = experiment: Hemolytic activity in human RBC at 100 uM measured after 1 hr; assay type: ADME, cell-based
# Method in brief: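 Fresh human RBCs were PBS-washed and resuspended to OD600 24, then mixed 1:1 by volume with compound serially diluted in PBS. Incubated 1 h at 37 °C without shaking and centrifuged at 1000g for 15 min. Triton X-100 served as positive control. Run in triplicate.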
# [28] = Salmonella enterica, ATCC 13076, 24 h
smiles,measurement,setting,value
CCCCCCCCCCCCNCc1ccc(CNC(=O)c2csc3nc[nH]c(=O)c23)cc1,MIC50,"Acinetobacter baumannii [1]; ATCC 17961, 24 h",75 µM
same,MIC90,"Acinetobacter baumannii [1]; ATCC 17961, 24 h",99 µM
same,MBC99.9,Enterococcus faecalis [2],inactive
same,IC50,[3],380 nM
same,Activity,[4],Active
same,Activity,Staphylococcus aureus [5],Active
same,MIC50,Salmonella enteritidis [6]; [28],> 100 µM
same,MIC90,Salmonella enteritidis [6]; [28],> 100 µM
same,Activity,Enterococcus faecalis [7],Active
same,MBC99.9,Pseudomonas aeruginosa [8],inactive
same,MIC50,[9],44 µM
same,MIC90,[9],88 µM
same,MIC50,"Streptococcus pneumoniae [10]; ATCC 49619, 24 h",62 µM
same,MIC90,"Streptococcus pneumoniae [10]; ATCC 49619, 24 h",74 µM
same,MBC,Staphylococcus aureus [11],34 µM
same,MIC50,Pseudomonas aeruginosa [12],inactive
same,MIC90,Pseudomonas aeruginosa [12],inactive
same,MBC99.9,Escherichia coli [13],inactive
same,MIC50,Klebsiella pneumoniae [14],inactive
same,MIC90,Klebsiella pneumoniae [14],inactive
same,MIC50,"Staphylococcus aureus [15]; ATCC 43300, 24 h",5 µM
same,MIC90,"Staphylococcus aureus [15]; ATCC 43300, 24 h",8.5 µM
same,MBC99.9,Klebsiella pneumoniae [16],inactive
same,Activity,[17],Active
same,MBC,Streptococcus pneumoniae [18],> 100 µM
same,MBC,Salmonella enteritidis [19],> 100 µM
same,MIC50,[20],17 µM
same,MIC90,[20],23 µM
same,MIC50,Escherichia coli [21],inactive
same,MIC90,Escherichia coli [21],inactive
same,MBC,Acinetobacter baumannii [22],> 100 µM
same,MBC,[23],69 µM
same,MIC50,Enterococcus faecalis [24],inactive
same,MIC90,Enterococcus faecalis [24],inactive
same,Activity,Streptococcus pneumoniae [25],Active
CCCCCCCCNCc1ccc(CNC(=O)c2csc3ncnc(OCCCCCC)c23)cc1,ΔTm,[26],1 to 2 °C
same,inhibition,[27],inactive
O=C(NCc1ccc(CNC(=O)c2cc(=O)c(O)cn2O)cc1)c1csc2nc[nH]c(=O)c12,Activity,Acinetobacter baumannii [1],inactive
same,IC50,[3],700 nM
same,Activity,[4],inactive
same,Activity,Staphylococcus aureus [5],inactive
same,Activity,Salmonella enteritidis [6],inactive
same,Activity,Enterococcus faecalis [7],inactive
same,Activity,Streptococcus pneumoniae [10],inactive
same,Activity,Pseudomonas aeruginosa [12],inactive
same,Activity,Klebsiella pneumoniae [14],inactive
same,Activity,Staphylococcus aureus [15],inactive
same,Activity,[17],inactive
same,Activity,Escherichia coli [21],inactive
same,Activity,Enterococcus faecalis [24],inactive
same,Activity,Erythrocyte,Non-Toxic
same,Activity,Streptococcus pneumoniae [25],inactive
CCCCCCOc1ncnc2scc(C(=O)NCc3ccc(CNCc4ccccc4)cc3)c12,ΔTm,[26],1 to 2 °C
same,inhibition,[27],inactive
Cl.NCCCCCCCNCc1ccc(CNC(=O)c2csc3nc[nH]c(=O)c23)cc1,Activity,Acinetobacter baumannii [1],inactive
same,IC50,[3],140 nM
same,Activity,[4],inactive
same,Activity,Staphylococcus aureus [5],inactive
same,Activity,Salmonella enteritidis [6],inactive
same,Activity,Enterococcus faecalis [7],inactive
same,Activity,Streptococcus pneumoniae [10],inactive
same,Activity,Pseudomonas aeruginosa [12],inactive
same,Activity,Klebsiella pneumoniae [14],inactive
same,Activity,Staphylococcus aureus [15],inactive
same,Activity,[17],inactive
same,Activity,Escherichia coli [21],inactive
same,Activity,Enterococcus faecalis [24],inactive
same,Activity,Erythrocyte,Non-Toxic
same,Activity,Streptococcus pneumoniae [25],inactive
